Laboratory results: ChEMBL document CHEMBL4007461, “Synthesis, Antiviral Potency, in Vitro ADMET, and X-ray Structure of Potent CD4 Mimics as Entry Inhibitors That Target the Phe43 Cavity of HIV-1 gp120” (J Med Chem, 2017)
pIC50: −log10 of the molar value. Values after ≈ are worked out from the molar mass of the structure shown. Active and inactive are the calls of the source. The rule behind the calls is not given here.

Assays:
[1] = system: Human immunodeficiency virus 1; assay: Antiviral activity against HIV1 HXB2 pseudovirus infected in human TZM-bl cells assessed as inhibition of viral entry treated 1 hr post infection measured after 48 hrs by luciferase reporter gene assay; type: functional, cell-based
In short: (§1)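 TZM-bl cells, 1 x 10^4/well, cultured overnight at 37 °C, then infected with HXB2 Env pseudovirus. Plates spun 30 min at 2090 g at 4 °C, then held 90 min at 37 °C. Unbound virus washed off with PBS and fresh medium added. Compounds given at 10-15 times their IC50 at set times after infection. Cells lysed at 48 h and luciferase read. Two independent experiments, each in triplicate.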

[2] = system: Human immunodeficiency virus 1; assay: Antiviral activity against HIV1 HXB2 pseudovirus infected in human TZM-bl cells assessed as inhibition of viral entry treated 2 to 4 hrs post infection measured after 48 hrs by luciferase reporter gene assay; type: functional, cell-based; in short: as §1
TZM = assay: (§2) Cytotoxicity against human TZM-bl cells incubated for 3 days by XTT assay; type: cell-based; settings: tzm, 72 h
In short: (§3)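 TZM-bl cells, 1 x 10^4/well, cultured overnight at 37 °C. Compounds added at graded concentrations for three days.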

[3] = system: Human immunodeficiency virus 1; assay: Antiviral activity against X4 tropic HIV1 HXB2 infected in human TZM-bl cells pretreated with virus for 30 mins followed by 3 days incubation with cells by luciferase reporter gene based single cycle infection assay; type: functional, cell-based
In short: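 TZM-bl cells (1 x 10^4/well) were cultured overnight at 37 °C. HXB2-Env pseudovirus was preincubated 30 min with graded compound concentrations, then added to the cells for 3 days. Cells were washed and lysed, and luciferase was read. IC50 came from percent inhibition.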

[4] = system: Human immunodeficiency virus 1; assay: Antiviral activity against HIV1 3B infected in human MT2 cells assessed as inhibition of p24 antigen production pretreated with virus for 30 mins followed by 4 days incubation with cells by sandwich ELISA based multicycle infection assay; type: functional, cell-based
In short: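 MT-2 cells were infected with HIV-1 IIIB at 100 TCID50 and preincubated 30 min with graded compound concentrations. Medium was replaced next day. Supernatants were collected 4 days post-infection, lysed with equal volume 5% Triton X-100, and p24 was measured by sandwich ELISA. IC50 came from percent inhibition of p24.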

MT2 = assay: (§4) Cytotoxicity against human MT2 cells incubated for 4 days by XTT assay; type: cell-based; settings: mt2, 96 h, 96 h
In short: (§5)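 Run alongside the MT-2 multicycle infection assay. Compound at graded concentrations mixed with an equal volume of MT-2 cells (10^5 cells/ml). Medium replaced next day and culture continued four days.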

[5] = as §2; type: cell-based; settings: TZM-bl cells; in short: as §3
[6] = as §4; type: cell-based; settings: MT2 cells; in short: as §5
[7] = Inhibition of HIV1 HXB2 gp120-mediated cell to cell fusion using human MAGI-CCR5 cells as indicator cells and Env/Tat-expressing HL2/3 cells as effector cells preincubated with MAGI-CCR5 cells for 1 hr followed by HL2/3 cells addition by beta-galactosidase reporter gene assay; settings: Human immunodeficiency virus 1, HXB2
[8] = Inhibition of HIV1 reverse transcriptase by colorimetric assay; design: species or system Human immunodeficiency virus 1
In short: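 HIV-1 reverse transcriptase activity measured with a commercial colorimetric reverse transcriptase kit, following the maker's instructions.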

[9] = Aqueous solubility of the compound at 1 to 100 uM in PBS at pH 7.4 after 2 hrs by turbidimetric analysis; type: physicochemical
In short: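 DMSO stocks diluted 1:100 into phosphate-buffered saline pH 7.4, giving 1, 3, 10, 30 and 100 µM final in 1% DMSO. Seven replicate wells per concentration, incubated 2 h at 37 °C, absorbance read at 620 nm. Solubility taken as the concentration giving absorbance above the 1% DMSO vehicle.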

[10] = Apparent permeability from apical to basolateral side in human Caco2 cells at 10 uM at pH 7.4 by LC-MS/MS analysis; type: ADME, cell-based; settings: Caco-2, pH 7.4
In short: (§6)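 Caco-2 cells, passage 40-60, seeded on Transwell inserts at 1 x 10^5 cells/cm2 and grown 20 days in DMEM. Monolayers equilibrated 40 min in HBSS. Donor: compound at 10 µM final, 1% DMSO, in HBSS pH 7.4 with lucifer yellow as integrity marker. Sampled at 120 min, A-B and B-A, in duplicate, by LC-MS/MS. Papp = (dQ/dt)/(C0 × A); efflux ratio = Papp(B-A)/Papp(A-B).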

[11] = Apparent permeability from basolateral to apical side in human Caco2 cells at 10 uM at pH 7.4 by LC-MS/MS analysis; type: ADME, cell-based; settings: Caco-2, pH 7.4; in short: as §6
[12] = Metabolic stability in human liver microsomes assessed as compound remaining at 45 mins in presence of NADPH by LC-MS/MS analysis; type: ADME, microsome; settings: read-out: Stability
[13] = Intrinsic clearance in human liver microsomes assessed per mg protein in presence of NADPH by LC-MS/MS analysis; type: ADME, microsome; settings: read-out: CLH
[14] = Unbound fraction in human plasma at 5 uM by LC-MS/MS based equilibrium dialysis; type: ADME, cell-free
Cytochrome P450 2C19 = Cytochrome P450 2C19 (Homo sapiens, UniProt P33261); assay: Inhibition of CYP2C19 in human liver microsomes using mephenytoin as substrate after 60 mins in presence of NADPH by LC-MS/MS analysis; type: ADME
Sequence of Cytochrome P450 2C19 (P33261 whole entry): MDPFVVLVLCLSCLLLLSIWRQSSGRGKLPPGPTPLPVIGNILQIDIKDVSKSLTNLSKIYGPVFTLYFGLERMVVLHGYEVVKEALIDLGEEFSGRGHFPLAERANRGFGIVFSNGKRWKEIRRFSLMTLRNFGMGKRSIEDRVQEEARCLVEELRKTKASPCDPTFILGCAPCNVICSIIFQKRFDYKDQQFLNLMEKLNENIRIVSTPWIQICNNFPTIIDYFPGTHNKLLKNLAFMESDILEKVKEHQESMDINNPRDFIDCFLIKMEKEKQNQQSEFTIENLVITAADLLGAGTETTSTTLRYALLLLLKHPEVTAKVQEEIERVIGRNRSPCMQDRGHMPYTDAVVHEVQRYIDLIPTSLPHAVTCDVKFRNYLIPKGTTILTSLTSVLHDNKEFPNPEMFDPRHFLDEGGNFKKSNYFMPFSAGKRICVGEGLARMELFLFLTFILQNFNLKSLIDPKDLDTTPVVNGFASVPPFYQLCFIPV

Cytochrome P450 3A4 = Cytochrome P450 3A4 (Homo sapiens, UniProt P08684); assay: Inhibition of CYP3A4 in human liver microsomes using midazolam as substrate after 5 mins in presence of NADPH by LC-MS/MS analysis; type: ADME
Sequence of Cytochrome P450 3A4 (P08684 whole entry): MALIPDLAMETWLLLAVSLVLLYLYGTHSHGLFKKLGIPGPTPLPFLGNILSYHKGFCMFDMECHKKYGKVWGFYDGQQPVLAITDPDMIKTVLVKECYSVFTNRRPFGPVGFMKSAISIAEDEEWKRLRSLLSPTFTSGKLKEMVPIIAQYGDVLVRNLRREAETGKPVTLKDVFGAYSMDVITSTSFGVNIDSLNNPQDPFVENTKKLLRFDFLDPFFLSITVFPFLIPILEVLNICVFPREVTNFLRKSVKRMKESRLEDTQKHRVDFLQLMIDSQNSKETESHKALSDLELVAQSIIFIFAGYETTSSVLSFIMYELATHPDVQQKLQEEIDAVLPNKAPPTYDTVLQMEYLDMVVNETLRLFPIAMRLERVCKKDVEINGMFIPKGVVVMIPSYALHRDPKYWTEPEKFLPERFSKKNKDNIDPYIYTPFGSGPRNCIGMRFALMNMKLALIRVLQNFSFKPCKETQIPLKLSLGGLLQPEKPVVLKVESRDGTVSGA

Cytochrome P450 2D6 = Cytochrome P450 2D6 (Homo sapiens, UniProt P10635); assay: Inhibition of CYP2D6 in human liver microsomes using dextromethorphan as substrate after 5 mins in presence of NADPH by LC-MS/MS analysis; type: ADME
Sequence of Cytochrome P450 2D6 (P10635 whole entry): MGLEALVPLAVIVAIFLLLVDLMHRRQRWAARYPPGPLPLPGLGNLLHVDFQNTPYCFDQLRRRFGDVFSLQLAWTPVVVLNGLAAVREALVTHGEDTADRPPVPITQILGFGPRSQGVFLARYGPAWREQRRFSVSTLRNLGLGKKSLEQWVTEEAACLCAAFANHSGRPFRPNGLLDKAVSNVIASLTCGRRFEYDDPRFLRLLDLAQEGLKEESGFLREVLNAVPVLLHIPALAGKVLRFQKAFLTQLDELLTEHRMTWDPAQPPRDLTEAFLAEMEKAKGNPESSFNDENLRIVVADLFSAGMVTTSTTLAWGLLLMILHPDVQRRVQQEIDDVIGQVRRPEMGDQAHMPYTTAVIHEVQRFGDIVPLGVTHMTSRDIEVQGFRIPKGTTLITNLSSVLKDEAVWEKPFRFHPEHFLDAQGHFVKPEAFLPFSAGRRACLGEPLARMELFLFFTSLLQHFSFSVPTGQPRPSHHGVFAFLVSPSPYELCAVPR

Cytochrome P450 2C9 = Cytochrome P450 2C9 (Homo sapiens, UniProt P11712); assay: Inhibition of CYP2C9 in human liver microsomes using tolbutamide as substrate after 60 mins in presence of NADPH by LC-MS/MS analysis; type: ADME
Sequence of Cytochrome P450 2C9 (P11712 whole entry): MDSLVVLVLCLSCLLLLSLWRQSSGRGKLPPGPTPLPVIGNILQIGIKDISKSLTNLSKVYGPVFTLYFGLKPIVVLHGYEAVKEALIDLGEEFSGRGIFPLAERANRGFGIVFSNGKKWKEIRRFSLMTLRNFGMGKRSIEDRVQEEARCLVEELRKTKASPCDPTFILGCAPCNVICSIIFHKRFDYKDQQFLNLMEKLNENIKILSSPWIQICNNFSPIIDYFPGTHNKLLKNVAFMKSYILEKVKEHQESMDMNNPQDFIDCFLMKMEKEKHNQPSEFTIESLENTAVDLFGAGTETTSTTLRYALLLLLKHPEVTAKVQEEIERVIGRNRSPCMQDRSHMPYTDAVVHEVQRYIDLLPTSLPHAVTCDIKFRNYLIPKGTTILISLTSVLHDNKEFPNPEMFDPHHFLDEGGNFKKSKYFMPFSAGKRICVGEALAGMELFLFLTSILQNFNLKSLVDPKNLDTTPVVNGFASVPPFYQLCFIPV

[15] = Inhibition of CYP1A in human liver microsomes using ethoxyresorufin as substrate after 5 mins in presence of NADPH by LC-MS/MS analysis
[16] = biological target: Voltage-gated inwardly rectifying potassium channel KCNH2 (Homo sapiens, UniProt Q12809); assay: Inhibition of human ERG expressed in CHO cells by patch clamp electrophysiology assay; type: cell-based
Sequence of Voltage-gated inwardly rectifying potassium channel KCNH2 (Q12809 whole entry): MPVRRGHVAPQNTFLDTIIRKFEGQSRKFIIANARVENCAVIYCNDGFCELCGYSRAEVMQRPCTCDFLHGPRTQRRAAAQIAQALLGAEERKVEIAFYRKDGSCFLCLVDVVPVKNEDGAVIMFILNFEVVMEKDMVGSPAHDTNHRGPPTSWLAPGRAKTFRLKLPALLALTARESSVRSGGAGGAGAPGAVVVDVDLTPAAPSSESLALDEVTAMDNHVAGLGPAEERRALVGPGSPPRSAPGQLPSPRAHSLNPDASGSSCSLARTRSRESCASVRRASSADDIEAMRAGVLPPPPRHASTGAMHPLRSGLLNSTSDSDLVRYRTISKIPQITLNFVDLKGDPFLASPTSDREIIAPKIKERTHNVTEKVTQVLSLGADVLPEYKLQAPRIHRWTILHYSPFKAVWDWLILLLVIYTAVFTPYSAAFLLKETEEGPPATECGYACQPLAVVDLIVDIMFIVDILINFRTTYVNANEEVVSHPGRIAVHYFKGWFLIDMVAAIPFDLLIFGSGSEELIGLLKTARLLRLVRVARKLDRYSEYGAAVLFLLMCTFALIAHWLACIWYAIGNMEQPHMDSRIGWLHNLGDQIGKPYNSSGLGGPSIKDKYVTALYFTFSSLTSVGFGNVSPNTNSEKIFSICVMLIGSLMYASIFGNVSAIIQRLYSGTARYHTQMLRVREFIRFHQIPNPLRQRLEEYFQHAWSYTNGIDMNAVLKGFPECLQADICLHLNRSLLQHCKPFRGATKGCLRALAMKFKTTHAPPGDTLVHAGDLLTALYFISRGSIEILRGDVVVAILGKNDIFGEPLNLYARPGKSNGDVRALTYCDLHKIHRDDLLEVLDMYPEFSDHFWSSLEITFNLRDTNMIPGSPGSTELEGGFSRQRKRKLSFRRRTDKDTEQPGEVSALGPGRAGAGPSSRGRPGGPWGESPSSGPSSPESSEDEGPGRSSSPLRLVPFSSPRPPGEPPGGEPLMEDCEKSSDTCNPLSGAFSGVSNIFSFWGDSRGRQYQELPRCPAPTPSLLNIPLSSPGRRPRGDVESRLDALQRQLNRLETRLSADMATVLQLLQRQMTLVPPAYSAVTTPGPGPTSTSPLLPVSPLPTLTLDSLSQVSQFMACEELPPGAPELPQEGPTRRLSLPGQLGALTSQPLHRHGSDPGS

[17] = system: Human immunodeficiency virus 1; assay: Antiviral activity against ENV pseudotyped CCR5-tropic HIV1 subtype C 225925-2, clone 22; type: functional; settings: Human immunodeficiency virus 1, subtype C 225925-2, clone 22
In short: (§7)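 Env-pseudotyped viruses made by co-transfecting HEK293T cells with an Env-deleted pSG3 backbone (8 µg) and an Env-expression plasmid (8 µg). Supernatants were harvested 2 days after transfection, filtered, titered and stored at −80 °C. They were used for single-cycle infection, and IC50 was taken from percent inhibition.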

[18] = system: Human immunodeficiency virus 1; assay: Antiviral activity against ENV pseudotyped CCR5-tropic HIV1 subtype D QA013.70I.ENV.M12; type: functional; settings: Human immunodeficiency virus 1, subtype D QA013.70I.ENV.M12; in short: as §7
[19] = system: Human immunodeficiency virus 1; assay: Antiviral activity against ENV pseudotyped CCR5-tropic HIV1 subtype D QD435.100M.ENV.B5; type: functional; settings: Human immunodeficiency virus 1, subtype D QD435.100M.ENV.B5; in short: as §7
[20] = system: Human immunodeficiency virus 1; assay: Antiviral activity against HIV1 HXB2 pseudovirus infected in human TZM-bl cells assessed as inhibition of viral entry treated 8 hrs post infection measured after 48 hrs by luciferase reporter gene assay; type: functional, cell-based; in short: as §1

Row | SMILES | CC50 (TZM) [µM] | pIC50 [3] | pIC50 [4] | CC50 (MT2) [µM] | also measured
1 | COc1ccnc2[nH]cc(C(=O)C(=O)N3CCN(C(=O)c4ccccc4)C[C@H]3C)c12 | – | – | – | – | inhibition [1]: Active; inhibition [2]: inactive
2 | NCC(NC(=O)c1ccc(-c2ccc(Cl)cc2)[nH]1)c1ncc(CO)s1 (stereo in doubt; 81B) | 37.1 | 6.12 | 5.74 | 34.5 | –
3 | CNCC(NC(=O)c1ccc(-c2ccc(C)c(F)c2)[nH]1)c1nc(C)c(CO)s1 (stereo in doubt; 43B) | 34.2 | 5.80 | 6.02 | 30.6 | –
4 | CNCCC(NC(=O)c1ccc(-c2ccc(F)c(Cl)c2)[nH]1)c1nc(C)c(CO)s1 (stereo in doubt; 65B) | 22.3 | 5.34 | 5.24 | 24.2 | –
5 | CNCC(NC(=O)c1ccc(-c2ccc(Cl)c(F)c2)[nH]1)c1ncc(CO)s1 (stereo in doubt; 86B) | 17.3 | 6.02 | 5.40 | 18.3 | –
6 | c1cc(CN2CCCNCCNCCCNCC2)ccc1CN1CCCNCCNCCCNCC1 | – | – | – | – | inhibition [1]: Active; inhibition [2]: inactive
7 | Cc1nc(C(NC(=O)c2ccc(-c3ccc(Cl)cc3)[nH]2)C2CCCCN2)sc1CO (stereo not given) | – | – | – | – | CC50 at 72 h [5]: 23.6 µM; CC50 at 96 h [6]: 24.8 µM; pIC50 [7]: 5.21; pIC50 [8]: 4.33; solubility kinetic at 2 h [9]: 65 µM (≈ 28.9 µg/mL); Papp A→B at 10 µM [10]: 2.31 ×10⁻⁶ cm/s; Papp B→A at 10 µM [11]: 31.3 ×10⁻⁶ cm/s; remaining at […] [12]: 84%; microsomal CLint [13]: < 10 µL/min/mg; fraction unbound at 5 µM [14]: 0.114; pIC50 (Cytochrome P450 2C19): < 4.60; pIC50 (Cytochrome P450 3A4): < 4.60; pIC50 (Cytochrome P450 2D6): < 4.60; pIC50 (Cytochrome P450 2C9): < 4.60; pIC50 [15]: < 4.60; IC50 [16]: 3.8 µM; pIC50 [17]: 5.96; pIC50 [18]: 6.10; pIC50 [19]: 5.85
8 | CNCC(NC(=O)c1ccc(-c2ccc(C)c(F)c2)[nH]1)c1ncc(CO)s1 (stereo in doubt; 87B) | 27.4 | 6.00 | 6.00 | 28.3 | –
9 | Cc1cc(-c2ccc(Cl)cc2)[nH]c1C(=O)NC(CN)c1nc(C)c(CO)s1 (stereo in doubt; 27B) | 27.2 | 5.66 | 5.39 | 24.9 | –
10 | CNCCC(NC(=O)c1ccc(-c2ccc(F)c(C)c2)[nH]1)c1nc(C)c(CO)s1 (stereo in doubt; 66B) | 36.4 | 5.31 | 5.30 | 25.3 | –
11 | Cc1cc(-c2ccc(C(=O)NC(CCN)c3nc(C)c(CO)s3)[nH]2)ccc1F (stereo in doubt; 63B) | 38.2 | 5.11 | 5.52 | 34.7 | –
12 | Cc1nc(C(CCN)NC(=O)c2ccc(-c3ccc(F)c(Cl)c3)[nH]2)sc1CO (stereo in doubt; 62B) | 24.5 | 5.10 | 5.03 | 24.9 | –
13 | COc1cnc(-n2cnc(C)n2)c2[nH]cc(C(=O)C(=O)N3CCN(C(=O)c4ccccc4)CC3)c12 | – | – | – | – | solubility kinetic at 2 h [9]: > 100 µM; Papp A→B at 10 µM [10]: 7.62 ×10⁻⁶ cm/s; Papp B→A at 10 µM [11]: 37.4 ×10⁻⁶ cm/s; pIC50 [15]: < 4.60
14 | Cc1nc(C(CCN(C)C)NC(=O)c2ccc(-c3ccc(F)c(Cl)c3)[nH]2)sc1CO (stereo in doubt; 68B) | 22 | 5.74 | 5.36 | 22 | –
15 | Cc1cc(-c2ccc(C(=O)NC(CCN(C)C)c3nc(C)c(CO)s3)[nH]2)ccc1F (stereo in doubt; 69B) | 23.5 | 5.32 | 5.54 | 23.5 | –
16 | Cc1cc(C(=O)NC(CN)c2nc(C)c(CO)s2)[nH]c1-c1ccc(Cl)cc1 (stereo in doubt; 28A) | 22.2 | – | – | 18 | pIC50 ([3]; Human immunodeficiency virus 1, HXB2, TZM-bl): 5.44; pIC50 ([4]; Human immunodeficiency virus 1, 3B, MT2): 5.28
17 | NCC(NC(=O)c1ccc(-c2ccc(Cl)c(F)c2)[nH]1)c1ncc(CO)s1 (stereo in doubt; 82B) | 33 | 6.24 | 5.92 | 36 | –
18 | CC1(C)CC(NC(=O)C(=O)Nc2ccc(Cl)cc2)CC(C)(C)N1 | – | – | – | – | pIC50 [7]: 5.54; pIC50 [8]: < 3.52
19 | Cc1nc(C(CN)NC(=O)c2ccc(-c3ccc(Cl)cc3)n2C)sc1CO (stereo in doubt; 26B) | 35.8 | 4.59 | – | 32.1 | –
20 | Cc1nnc(C(=O)NC(C)(C)c2nc(C(=O)NCc3ccc(F)cc3)c(O)c(=O)n2C)o1 | – | – | – | – | inhibition [20]: inactive
